Data on 14 molecules can be found in PubChem BioAssay.

SMILES strings stand for the structures. The source made the active and inactive calls. Unless noted, no stated cut-off is given here; in the data, active means inhibition above about 30%; inactive means the rest.

A short description of assay [1]: Her2 expression decrease, cell viability multiplex – SKBR3 breast tumor cells, AlphaScreen, ATP viability, primary screen (AID 461;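 active means Her2 level under about 52% in both replicate screens, with viability over 70% of control, limit read from the data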;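 on Her2 level: lower value means less Her2 protein in the cells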;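 on viability: percent of carrier control wells set as 100% viability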). The settings on record: SKBR3 Her2 protein level, 18-24 h, measured here: SKBR3 viability, ATP luminescence, at 10 µM. Background: Alpha assays give light when donor and acceptor beads are brought close together.
Assay [2] addresses Receptor tyrosine-protein kinase erbB-2 (Homo sapiens) (UniProt P04626). The assay is described as above. The following applies: 18-24 h, at 10 µM, stronger effect = lower value.
Assay [3] is described as follows: reduced viability of SK-BR-3 breast cancer cells – cell-based, 24 h, human, pilot screen (AID 572;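 active means viability at or below 10% of carrier control in both of two separate runs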;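 further: compound exposure lasted between 18 and 24 h rather than exactly 24 h; 100% = carrier-treated control wells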). The settings on record: SK-BR-3 viability, CellTiter-Glo luminescence, at 10 µM, stronger effect = lower value.
A short description of assay [4]: HUVEC growth inhibition – cell-based, human, primary screen (AID 575;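 active means viability at or below 30% in both replicate assays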;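 further: 100% = median of untreated cell wells with 0.1% DMSO on each plate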). The following applies: HUVEC proliferation, CellTiter-Glo luminescence, 72 h; at 10 µM; stronger effect = lower value. The method, boiled down: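 Test system: primary human umbilical vein endothelial cells; medium: endothelial basal medium with 2% FBS plus growth supplements; dosing: 10 µM compound only; times: 72 h treatment at 37 °C; signal: CTG luminescence; read-out: % viability relative to median vehicle-well signal on each plate; control set: vehicle and MePR control wells; plate: 384-well, collagen-coated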
In general terms: ATP-based viability assays read luminescence as a measure of living cells.

Assay [5] in a line: H69AR cell proliferation blockers – human, duplicate replicates, primary screen (AID 580;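 active means viability at or under a set limit in both replicates, limit being median viability minus 3 SD, cut at about 48% in these data, passing the limit was not always enough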;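 further: 100% = mean luminescence of untreated wells and 0% = no signal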). The settings on record: H69AR lung tumor cells viability, ATP luminescence, 72 h; at 10 µM; stronger effect = lower value.
The nature of assay [6]: MRP1 drug-resistance reversers in H69AR cells – cell-based, doxorubicin co-treatment, pilot screen (AID 601;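 active means viability loss from added drug above about 55%, and viability with drug at most 40%, in both replicates, limit read from the data, passing the limit was not always enough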). The following applies: CellTiter-Glo, 72 h, at 10 µM; for differential viability (reversal): stronger effect = higher value.
Assay [7] in a line: yeast transport mutant growth inhibition pilot in 384-well plates, post-Golgi transport modulator project (AID 636; in the data active means inhibition above about 31%). The settings on record: absorbance 615 nm, about 18 h, stronger effect = higher value.
The nature of assay [8]: growth suppression of yeast trafficking mutant, preliminary HTS, modulators of trafficking downstream of Golgi apparatus project, 1536-format plate, OD 615 nm (AID 637). The settings on record: yeast transport mutant growth, absorbance 615 nm, 18 h; stronger effect = higher value.
Where [9] appears, read: H69AR cells + 2 uM doxorubicin, measured here: viability with 2 uM doxorubicin, stronger effect = lower value.
Where [10] appears, read: H69AR cells, compound alone cytotoxicity.

Sequence of Receptor tyrosine-protein kinase erbB-2 (Homo sapiens) (P04626 whole entry, looked up): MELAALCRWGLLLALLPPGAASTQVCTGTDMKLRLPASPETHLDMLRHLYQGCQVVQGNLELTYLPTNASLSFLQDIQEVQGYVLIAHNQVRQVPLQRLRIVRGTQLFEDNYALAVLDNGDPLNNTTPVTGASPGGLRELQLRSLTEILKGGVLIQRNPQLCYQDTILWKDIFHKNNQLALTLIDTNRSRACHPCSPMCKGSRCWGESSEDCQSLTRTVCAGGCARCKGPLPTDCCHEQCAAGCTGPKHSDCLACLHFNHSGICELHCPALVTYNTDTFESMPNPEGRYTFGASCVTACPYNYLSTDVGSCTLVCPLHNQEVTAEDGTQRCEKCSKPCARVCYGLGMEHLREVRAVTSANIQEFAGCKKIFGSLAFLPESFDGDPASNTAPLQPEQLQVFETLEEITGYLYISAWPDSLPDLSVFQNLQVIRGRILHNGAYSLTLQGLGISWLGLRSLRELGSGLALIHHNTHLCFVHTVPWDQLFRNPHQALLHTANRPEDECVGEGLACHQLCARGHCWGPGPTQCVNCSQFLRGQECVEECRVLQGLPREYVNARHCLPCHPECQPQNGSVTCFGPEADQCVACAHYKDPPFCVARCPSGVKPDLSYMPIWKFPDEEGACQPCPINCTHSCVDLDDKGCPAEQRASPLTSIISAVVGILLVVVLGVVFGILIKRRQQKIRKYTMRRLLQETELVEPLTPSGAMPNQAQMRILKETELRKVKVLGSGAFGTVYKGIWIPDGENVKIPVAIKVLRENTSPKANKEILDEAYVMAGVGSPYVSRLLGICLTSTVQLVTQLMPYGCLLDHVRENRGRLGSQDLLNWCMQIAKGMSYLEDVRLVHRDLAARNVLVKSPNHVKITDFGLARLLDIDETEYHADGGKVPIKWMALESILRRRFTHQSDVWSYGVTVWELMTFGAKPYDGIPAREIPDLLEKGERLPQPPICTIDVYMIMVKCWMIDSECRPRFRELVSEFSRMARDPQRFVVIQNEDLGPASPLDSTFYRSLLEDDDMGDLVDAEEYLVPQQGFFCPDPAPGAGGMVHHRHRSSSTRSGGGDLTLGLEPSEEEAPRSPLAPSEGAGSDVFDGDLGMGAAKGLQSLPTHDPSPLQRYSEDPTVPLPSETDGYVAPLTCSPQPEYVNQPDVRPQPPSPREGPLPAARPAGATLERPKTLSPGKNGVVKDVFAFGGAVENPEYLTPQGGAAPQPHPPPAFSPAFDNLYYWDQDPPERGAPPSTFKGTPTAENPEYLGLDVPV

For the molecule `Cn1c(=O)[nH]c(=O)c2c1nc(N(CCO)Cc1ccccc1)n2Cc1ccccc1Cl`, the viability (commonly a read-out of living cells in per cent, often relative to untreated cells) is 90.5% in assay [1]; 90.5% (inactive) in assay [3]; 80.2% (inactive) in assay [4]; 81.6% (inactive) in assay [5]; 55.6% in assay [6] (setting [9]); 81.6% in assay [6] (setting [10]). For the same molecule, in assay [2], the Her2 level was 82.5% (inactive). The differential viability (reversal) in assay [6] (H69AR cells + 2 uM doxorubicin) was 26% (inactive). Besides, the inhibition (commonly the relative decrease from the control value, in per cent) was -5.47% (inactive) in assay [7] and 3.44% (inactive) in assay [8].
As to `Cc1ccc(Nc2cc(-n3nc(C)cc3C)ncn2)cc1`, the viability in assay [1] is 96.5%; in assay [3], 96.5% (inactive); in assay [4], 70.7% (inactive); in assay [5], 74.8% (inactive); in assay [6] (setting [9]), 82.6%; in assay [6] (setting [10]), 74.8%. Moreover, the Her2 level in assay [2] is 97% (inactive). In assay [6] (H69AR cells + 2 uM doxorubicin), the differential viability (reversal) is -7.74% (inactive). The inhibition in assay [7] is -0.26% (inactive); in assay [8] it was -1.97% (inactive).
Turning to `COCCCN(C(C)=O)c1nc(-c2ccccc2)cs1`, the viability was 91% in assay [1]; 91% (inactive) in assay [3]; 65.5% (inactive) in assay [4]; 94% (inactive) in assay [5]; 84.1% in assay [6] (setting [9]); 94% in assay [6] (setting [10]). Further, in assay [2], the Her2 level was 85.5% (inactive). Moreover, in assay [6] (H69AR cells + 2 uM doxorubicin), the differential viability (reversal) is 9.96% (inactive). In addition, the inhibition in assay [7] is -7.81% (inactive); in assay [8] it was -3.17% (inactive).
As to `CCOC(=O)C1CCCN(C(=O)c2cc3c(C)nc4ccccc4c3o2)C1` (stereo not given), the viability in assay [1] was 86%; in assay [3], 86% (inactive); in assay [4], 71.7% (inactive); in assay [5], 74.7% (inactive); in assay [6] (setting [9]), 36.2%; in assay [6] (setting [10]), 74.7%. In addition, in assay [2], the Her2 level is 99% (inactive). Moreover, the differential viability (reversal) in assay [6] (H69AR cells + 2 uM doxorubicin) is 38.5% (inactive). The inhibition in assay [7] was -1.87% (inactive); in assay [8], 16.7% (inactive).
`COC(=O)CCn1nnc(-c2cccs2)n1`: the viability in assay [1] is 99.5%; in assay [3] it was 99.5% (inactive); in assay [4], 101% (inactive); in assay [5], 103% (inactive); in assay [6] (setting [9]) it was 97.4%; in assay [6] (setting [10]) it was 103%. Moreover, the Her2 level in assay [2] is 126% (inactive). Also, the differential viability (reversal) in assay [6] (H69AR cells + 2 uM doxorubicin) was 5.5% (inactive). The inhibition was 3.73% (inactive) in assay [7] and 4.1% (inactive) in assay [8].
Regarding `CCCn1c2c(c(O)c(C(=O)Nc3ccc(C)cn3)c1=O)CCCC2`, the viability is 102% in assay [1]; 102% (inactive) in assay [3]; 96.8% (inactive) in assay [4]; 88% (inactive) in assay [5]; 97.9% in assay [6] (setting [9]); 88% in assay [6] (setting [10]). The Her2 level in assay [2] is 82.5% (inactive). Further, the differential viability (reversal) in assay [6] (H69AR cells + 2 uM doxorubicin) is -9.88% (inactive). Also, the inhibition in assay [7] is -2.89% (inactive); in assay [8], -5.81% (inactive).
Take `CCc1cc2c(=O)n(C(C)C(=O)OC3CCCCC3)cnc2s1` (stereo not given): the viability is 102% in assay [1]; 102% (inactive) in assay [3]; 90.1% (inactive) in assay [4]; 81.6% (inactive) in assay [5]; 85.9% in assay [6] (setting [9]); 81.6% in assay [6] (setting [10]). In addition, the Her2 level in assay [2] was 117% (inactive). Besides, the differential viability (reversal) in assay [6] (H69AR cells + 2 uM doxorubicin) was -4.32% (inactive). For the same molecule, the inhibition is -6.62% (inactive) in assay [7] and -5.83% (inactive) in assay [8].
As for `CCOC(=O)CSc1nc2cc(C(=O)NCc3ccco3)ccc2c(=O)n1-c1ccc(F)cc1`, the viability was 86.5% in assay [1]; 86.5% (inactive) in assay [3]; 71.4% (inactive) in assay [4]; 87.5% (inactive) in assay [5]; 75.6% in assay [6] (setting [9]); 87.5% in assay [6] (setting [10]). Further, the Her2 level in assay [2] was 105% (inactive). Also, the differential viability (reversal) in assay [6] (H69AR cells + 2 uM doxorubicin) was 12% (inactive). The inhibition in assay [7] was -0.93% (inactive); in assay [8], 12.8% (inactive).
Take `O=S(=O)(Nc1cccc2ncccc12)c1cccs1`: the viability is 256% in assay [1]; 256% (inactive) in assay [3]; 23.9% (active) in assay [4]; 1.71% (active) in assay [5]; 1.37% in assay [6] (setting [9]); 1.71% in assay [6] (setting [10]). Further, the Her2 level in assay [2] was 13% (active). Moreover, in assay [6] (H69AR cells + 2 uM doxorubicin), the differential viability (reversal) was 0.345% (inactive). Further, the inhibition in assay [7] is 0.92% (inactive); in assay [8], 6.19% (inactive).
For the molecule `Cc1c(C(=O)OCC(C)C)[nH]c2c1C(=O)CC(c1ccco1)C2` (stereo not given), the viability in assay [1] is 80.5%; in assay [3], 80.5% (inactive); in assay [4] it was 18.5% (active); in assay [5], 24.1% (active); in assay [6] (setting [9]), 46.6%; in assay [6] (setting [10]), 24.1%. Moreover, in assay [2], the Her2 level is 58% (inactive). For the same molecule, in assay [6] (H69AR cells + 2 uM doxorubicin), the differential viability (reversal) was -22.6% (inactive). Further, the inhibition in assay [7] was -1.2% (inactive); in assay [8] it was -3.28% (inactive).
On to `O=C(COc1ccc(F)cc1Br)N1CCc2ccccc21`, for which the viability in assay [1] was 97.5%; in assay [3] it was 97.5% (inactive); in assay [4] it was 77.3% (inactive); in assay [5], 75.3% (inactive); in assay [6] (setting [9]), 81.3%; in assay [6] (setting [10]), 75.3%. The Her2 level in assay [2] is 100% (inactive). In addition, in assay [6] (H69AR cells + 2 uM doxorubicin), the differential viability (reversal) is -6% (inactive). Moreover, the inhibition in assay [7] is -1.43% (inactive); in assay [8], -0.33% (inactive).
For the molecule `COc1ccc(C2CC(=O)c3cnc(NC(=O)c4ccccc4OC)nc3C2)c(OC)c1` (stereo not given), the viability in assay [1] is 97.5%; in assay [3], 97.5% (inactive); in assay [4], 75.1% (inactive); in assay [5] it was 87% (inactive); in assay [6] (setting [9]), 92.7%; in assay [6] (setting [10]), 87%. Besides, in assay [2], the Her2 level is 49% (active). Also, the differential viability (reversal) in assay [6] (H69AR cells + 2 uM doxorubicin) is -5.78% (inactive). Besides, the inhibition in assay [7] was -5.07% (inactive); in assay [8], 1.15% (inactive).
Consider `S=C(c1cccs1)N1CCCC1`, for which the viability was 90.5% in assay [1]; 90.5% (inactive) in assay [3]; 96.7% (inactive) in assay [4]; 100% (inactive) in assay [5]; 89.3% in assay [6] (setting [9]); 100% in assay [6] (setting [10]). Besides, the Her2 level in assay [2] was 110% (inactive). Also, the differential viability (reversal) in assay [6] (H69AR cells + 2 uM doxorubicin) is 11.2% (inactive). For the same molecule, the inhibition in assay [7] was 0.52% (inactive); in assay [8], -8.52% (inactive).
As to `COC(=O)c1ccc(CSc2nnc(-c3ccncc3)o2)o1`, the viability was 110% in assay [1]; 110% (inactive) in assay [3]; 87.8% (inactive) in assay [4]; 100% (inactive) in assay [5]; 95.8% in assay [6] (setting [9]); 100% in assay [6] (setting [10]). Moreover, in assay [2], the Her2 level was 69% (inactive). The differential viability (reversal) in assay [6] (H69AR cells + 2 uM doxorubicin) was 4.48% (inactive). Besides, the inhibition is -4.8% (inactive) in assay [7] and 1.48% (inactive) in assay [8].
